# Data from ChEMBL document CHEMBL5046323, “Discovery of Phospholipase D Inhibitors with Improved Drug-like Properties and Central Nervous System Penetrance” (ACS Med Chem Lett, 2022).
# Tests used:
# [1] = Microsomal stability in human liver microsomes assessed as intrinsic clearance; assay type: ADME, Microsome; conditions: read-out: CLH
# Summary of the method: (§1)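 Intrinsic clearance (CLint) determined in rat or human liver microsomes.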
# [2] = Kinetic solubility of compound at pH 6.8; assay type: physicochemical; conditions: buffer, read-out: Kinetic_solubility
# Summary of the method: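 Kinetic solubility measured at pH 6.8.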
# [3] = Clearance in iv dosed rat administered as cassette dose; assay type: ADME, organism-based; conditions: in vivo
# Summary of the method: (§2)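 Rat IV clearance from cassette dosing; unbound clearance calculated as CL/fu.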
# [4] = Microsomal stability in rat liver microsomes assessed as intrinsic clearance; assay type: ADME, Microsome; conditions: read-out: CLH; summary of the method: as §1
# [5] = target: Phospholipase D2 (Homo sapiens, UniProt O14939); assay: Inhibition of PLD2 (unknown origin) expressed in human HEK cells by immunoprecipitation; assay type: cell-based
# Summary of the method: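 PLD1 or PLD2 immunoprecipitated from HEK-293 cell lysates and captured on plate with an antibody (ELISA format); 08:0 phosphatidylcholine substrate; released choline detected by Amplex Red readout.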
# [6] = Unbound clearance in iv dosed rat administered as cassette dose; assay type: ADME, organism-based; conditions: in vivo; summary of the method: as §2
# [7] = target: T1, Phospholipase D1 (Homo sapiens, UniProt Q13393); assay: Inhibition of PLD1 (unknown origin) expressed in human HEK cells by immunoprecipitation assay; assay type: cell-based
# T1 sequence (Q13393 whole entry): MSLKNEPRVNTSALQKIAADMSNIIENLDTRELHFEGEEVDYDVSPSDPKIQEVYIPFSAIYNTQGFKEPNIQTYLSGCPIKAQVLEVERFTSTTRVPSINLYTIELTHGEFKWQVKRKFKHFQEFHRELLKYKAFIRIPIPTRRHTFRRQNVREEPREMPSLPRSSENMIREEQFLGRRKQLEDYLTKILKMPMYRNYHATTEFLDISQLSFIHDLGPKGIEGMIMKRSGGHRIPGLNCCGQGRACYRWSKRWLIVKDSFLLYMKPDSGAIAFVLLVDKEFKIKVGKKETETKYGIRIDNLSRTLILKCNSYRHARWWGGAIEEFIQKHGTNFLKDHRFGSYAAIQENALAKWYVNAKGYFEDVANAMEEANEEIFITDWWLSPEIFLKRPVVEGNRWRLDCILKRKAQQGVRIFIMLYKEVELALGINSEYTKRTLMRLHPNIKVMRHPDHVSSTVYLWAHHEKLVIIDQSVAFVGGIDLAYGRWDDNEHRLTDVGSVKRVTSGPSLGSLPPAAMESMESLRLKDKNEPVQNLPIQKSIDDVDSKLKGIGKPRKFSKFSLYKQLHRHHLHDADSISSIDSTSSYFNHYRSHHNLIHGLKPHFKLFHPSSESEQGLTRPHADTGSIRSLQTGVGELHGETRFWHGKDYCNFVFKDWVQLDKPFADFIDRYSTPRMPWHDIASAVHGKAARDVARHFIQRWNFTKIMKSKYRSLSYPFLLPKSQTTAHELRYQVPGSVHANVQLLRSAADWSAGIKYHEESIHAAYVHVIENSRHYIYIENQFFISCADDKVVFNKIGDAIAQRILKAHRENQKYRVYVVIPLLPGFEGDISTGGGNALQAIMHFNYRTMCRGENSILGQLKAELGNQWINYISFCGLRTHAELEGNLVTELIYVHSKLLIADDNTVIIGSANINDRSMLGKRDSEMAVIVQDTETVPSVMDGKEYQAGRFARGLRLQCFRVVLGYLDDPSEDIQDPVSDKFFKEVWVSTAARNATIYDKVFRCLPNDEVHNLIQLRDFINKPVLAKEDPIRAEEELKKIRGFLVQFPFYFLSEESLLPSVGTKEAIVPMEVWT
# [8] = target: Phospholipase D1 (Homo sapiens) (UniProt Q13393); assay: Inhibition of PLD1 in human Calu-1 cells assessed as reduction in d9-phosphobutanol formation by mass spectrometry-based transphosphatidylation assay
# [9] = system: MDR1 (P-gp); assay: Efflux ratio of apparent permeability from basolateral to apical side over apical to basolateral side in dog MDCK-MDR1 cells; assay type: ADME, cell-based, Canis lupus familiaris
# Summary of the method: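 Efflux ratio calculated as Papp(B–A)/Papp(A–B) across MDR1-transfected MDCK monolayers.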
# Phospholipase D2, sequence (O14939 whole entry): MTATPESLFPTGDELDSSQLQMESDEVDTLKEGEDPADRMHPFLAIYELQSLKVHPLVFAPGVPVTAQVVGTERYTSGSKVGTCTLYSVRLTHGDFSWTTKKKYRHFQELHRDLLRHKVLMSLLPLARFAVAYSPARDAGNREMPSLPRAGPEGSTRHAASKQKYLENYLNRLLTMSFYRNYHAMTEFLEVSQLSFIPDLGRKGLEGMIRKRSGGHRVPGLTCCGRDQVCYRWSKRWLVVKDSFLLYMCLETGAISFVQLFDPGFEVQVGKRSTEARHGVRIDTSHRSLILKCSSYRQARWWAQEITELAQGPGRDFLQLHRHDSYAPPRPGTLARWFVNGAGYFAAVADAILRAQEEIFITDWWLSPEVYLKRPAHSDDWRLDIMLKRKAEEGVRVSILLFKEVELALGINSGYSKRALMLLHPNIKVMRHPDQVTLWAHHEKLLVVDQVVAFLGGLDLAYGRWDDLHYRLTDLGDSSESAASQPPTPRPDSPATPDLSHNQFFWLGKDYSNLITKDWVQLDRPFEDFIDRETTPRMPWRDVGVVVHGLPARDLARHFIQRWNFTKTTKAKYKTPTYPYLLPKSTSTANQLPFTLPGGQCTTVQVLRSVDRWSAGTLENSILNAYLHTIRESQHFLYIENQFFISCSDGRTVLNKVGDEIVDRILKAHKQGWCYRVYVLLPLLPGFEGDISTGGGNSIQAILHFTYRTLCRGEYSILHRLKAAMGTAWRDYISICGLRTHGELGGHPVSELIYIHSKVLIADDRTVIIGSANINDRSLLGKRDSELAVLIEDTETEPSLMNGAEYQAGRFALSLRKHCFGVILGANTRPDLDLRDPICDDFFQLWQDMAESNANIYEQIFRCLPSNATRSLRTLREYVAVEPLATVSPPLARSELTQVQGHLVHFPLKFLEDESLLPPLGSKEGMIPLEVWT
Compound,CLint scaled [1] [mL/min/kg],solubility kinetic [2] [µg/mL],clearance [3] [mL/min/kg],CLint scaled [4] [mL/min/kg],IC50 [5] [nM],CL free [6] [mL/min/kg],IC50 [7] [nM],IC50 [8] [nM],efflux ratio [9]
C[C@@H](CN1CCC2(CC1)C(=O)NCN2c1cccc(F)c1)NC(=O)c1ccc(Br)cc1,89,3.8,36,312,67,> 3800,–,–,–
C[C@@H]1CN(C(=O)[C@H](C)N2CCC(n3c(=O)[nH]c4ccccc43)CC2)Cc2ccccc21,> 200,–,–,> 300,320,–,100,6,22
CC(=O)N(C)CCN1CCC(n2c(=O)[nH]c3cc(Cl)ccc32)CC1,–,–,–,–,> 10000,–,130,180,24
C[C@@H](CN1CCC(n2c(=O)[nH]c3ccccc32)CC1)NC(=O)c1ccc(F)cc1,< 4,–,–,170,5600,–,33,16,82
C[C@@H](CN1CCC2(CC1)OC(=O)Nc1cccnc12)NC(=O)c1ccc(F)cc1,13,59,40,48,4100,83,200,54,68
C[C@@H](CN1CCC2(CC1)NC(=O)Nc1ccccc12)NC(=O)c1ccc(F)cc1,14,51,15,66,> 10000,74,280,720,67
C[C@@H]1CNCCN1C(=O)[C@H](C)N1CCC(n2c(=O)[nH]c3ccccc32)CC1,12,–,–,84,–,–,140,180,5.4
C[C@@H]1CN(C(=O)[C@H](C)N2CCC(n3c(=O)[nH]c4ccccc43)CC2)CCN1,< 5,–,39,29,–,73,320,190,13
C[C@@H](C(=O)N1CCNC(C)(C)C1)N1CCC(n2c(=O)[nH]c3ccccc32)CC1,8,–,39,56,7000,73,360,280,5.2
C[C@@H](CN1CCC2(CC1)OC(=O)Nc1cc(F)ccc12)NC(=O)c1ccc(F)cc1,68,–,–,250,1000,–,71,78,42
C[C@@H](CN1CCC2(CC1)c1ccccc1NC(=O)N2C)NC(=O)c1ccc(F)cc1,39,71,–,113,> 10000,–,> 10000,> 10000,93
C[C@@H](CN1CCC(c2n[nH]c3ccccc23)CC1)NC(=O)c1ccc(F)cc1,42,–,–,311,> 10000,–,970,4200,8
C[C@@H](CN1CCC(N2CCNC2=O)CC1)NC(=O)c1ccc(F)cc1,< 4,–,–,16,> 10000,–,> 10000,> 10000,7.7
CC[C@H]1CN(C(=O)[C@H](C)N2CCC(n3c(=O)[nH]c4ccccc43)CC2)CCN1,< 4,–,–,59,920,–,68,44,50
C[C@@H](CN1CCC2(CC1)CC(=O)Nc1ccccc12)NC(=O)c1ccc(F)cc1,28,59,8.6,83,> 10000,42,490,460,11
C[C@@H](CN1CCC(n2c(=O)oc3ccccc32)CC1)NC(=O)c1ccc(F)cc1,23,–,–,314,> 10000,–,9300,> 10000,2
C[C@@H]1CN(C(=O)[C@H](C)N2CCC(n3c(=O)[nH]c4ccccc43)CC2)C[C@H](C)N1,6.9,–,45,43,200,68,40,32,14
C[C@@H](CN1CCC2(CC1)OC(=O)Nc1ccncc12)NC(=O)c1ccc(F)cc1,12,58,48,50,3200,69,110,78,47
C[C@@H](CN1CCC2(CC1)OC(=O)Nc1ccccc12)NC(=O)c1ccc(F)cc1,39,76,40,103,1300,172,66,74,218
C[C@@H](CN1CCC(N2C(=O)Cc3ccccc32)CC1)NC(=O)c1ccc(F)cc1,42,–,–,311,> 10000,–,1200,1100,8
